In the library only some 4.3% were active in any assay of this set; here they are far more common.
CHO parental Ca: ATP-evoked calcium signal inhibitors, parental CHO, primary screen, counter-screen for OX1R antagonist project, cell-based, fluorescence, Fluo-8 calcium dye | AID 463079, 2010 | inhibition, % at 5.6 µM | 0.63% of 330,000 active | parental CHO-K1, ATP-induced calcium, Fluo-8 fluorescence;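 active means inhibition above that plate's mean sample inhibition plus 3 SD, cut at about 26% in these data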;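 further: 0% = ATP-challenged DMSO wells and 100% = DMSO wells without ATP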
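material = parental CHO cells | also added = ATP as calcium-mobilizing challenge | dosing = single point at 5.6 µM | detection = intracellular calcium via Fluo-8 no-wash fluorescent dye | read-out = % inhibition | benchmarks = low control ATP plus DMSO, high control DMSO only | repeats = one well per compound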
GalR3 antag: GalR3 antagonists in HEK293 cells, primary screen, cell-based, fluorescence readout; Galanin receptor type 3 (Homo sapiens), O60755; 0.44% of 360,000 active; inhibition, % at 3 µM; HEK293 GalR3-CNG cAMP membrane potential fluorescence; galR3 body fused to GalR1 C-terminus;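 active means inhibition above the screen-wide average plus 3 SD, cut at about 13% in these data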;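 further: forskolin and galanin both at EC90 stimulate the cells; cAMP rise reported by CNG channel membrane potential dye signal; 0% = forskolin plus galanin with DMSO and 100% = forskolin alone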
OX1R antag-1: OX1R (HCRTR1) antagonists, primary screen, fluorescence, CHO/OX1R cells, Fluo-8 calcium, orexin A; Fluo-8 calcium fluorescence; inhibition, % at 5 µM; 0.43% of 330,000 active; AID 434989, 2010;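 active means inhibition above its plate's threshold, mean inhibition of all tested compounds on the plate plus 3 SD, cut at about 37% in these data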;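 further: 0% = orexin A challenge wells and 100% = SB-334867-A antagonist wells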
Target sequence (O43613 whole entry, looked up): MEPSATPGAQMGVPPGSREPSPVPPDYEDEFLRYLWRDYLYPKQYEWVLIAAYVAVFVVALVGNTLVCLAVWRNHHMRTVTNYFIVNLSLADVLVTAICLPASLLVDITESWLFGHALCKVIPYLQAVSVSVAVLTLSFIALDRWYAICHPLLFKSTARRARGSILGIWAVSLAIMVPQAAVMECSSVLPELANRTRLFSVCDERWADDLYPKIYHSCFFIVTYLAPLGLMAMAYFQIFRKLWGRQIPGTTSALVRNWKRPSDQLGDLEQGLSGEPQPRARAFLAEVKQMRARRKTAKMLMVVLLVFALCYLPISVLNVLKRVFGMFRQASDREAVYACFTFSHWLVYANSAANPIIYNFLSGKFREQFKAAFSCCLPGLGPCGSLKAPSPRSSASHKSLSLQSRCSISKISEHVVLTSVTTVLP
OX1R antag-2: antagonists of human orexin 1 receptor (OX1R) | OX1R-expressing cells, FRET antagonist read-out | inhibition, % at 6.6 µM | 1.8% of 330,000 active; in the data active means inhibition mostly above about 38%, no sharp cut-off; inactive means mostly below about 40%;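 further: 0% = agonist challenge alone and 100% = reference antagonist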
TAAR1 agonist: human TAAR1 agonists, primary screen, Fluo-8 calcium fluorescence, CHO RD-HGA16 cells | AID 624467, 2012 | 0.99% of 360,000 active | Trace amine-associated receptor 1 (Homo sapiens), Q96RJ0 | vehicle wells 0%, saturating PEA agonist 100% | activation, % at 3 µM;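 active means activation above the mean activation of all test compounds in the run plus 3 SD, cut at about 38% in these data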
Target sequence (Q96RJ0 whole entry, looked up): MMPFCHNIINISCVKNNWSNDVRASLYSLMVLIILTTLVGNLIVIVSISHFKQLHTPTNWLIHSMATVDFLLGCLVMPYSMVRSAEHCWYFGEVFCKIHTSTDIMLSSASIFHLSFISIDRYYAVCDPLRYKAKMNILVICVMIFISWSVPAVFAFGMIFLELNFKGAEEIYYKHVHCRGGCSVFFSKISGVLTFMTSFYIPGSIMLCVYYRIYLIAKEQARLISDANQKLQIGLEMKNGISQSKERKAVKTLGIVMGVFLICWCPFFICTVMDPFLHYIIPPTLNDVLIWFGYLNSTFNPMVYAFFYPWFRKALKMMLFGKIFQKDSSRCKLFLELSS
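Assay system: CHO-derived RD-HGA16 cells with stable Gα16 and human TAAR1; timing: 17-24 h seeding, 75 min 37 °C dye, 30 min RT; read-out: % activation from peak over basal fluorescence ratio, DMSO-to-PEA scaled; measured by: kinetic Fluo-8 calcium fluorescence; benchmarks: low control DMSO, high control PEA (EC100); doses: 3 µM single concentration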
TAAR1 antag: human TAAR1 antagonists, primary screen, Fluo-8 calcium fluorescence, CHO RD-HGA16 cells; inhibition, % at 3 µM; Trace amine-associated receptor 1 (Homo sapiens), Q96RJ0; antagonist; 1.5% of 360,000 active; AID 624466, 2012;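 active means inhibition above a per-plate cutoff, the mean inhibition of test compounds on that plate plus 3 SD, cut at about 49% in these data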;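 further: 0% = DMSO plus EC80 beta-PEA response and 100% = DMSO alone without agonist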
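test system = CHO RD-HGA16 cells bearing hTAAR1 | replication = singlicate | controls = DMSO-only wells and EC80 β-PEA-stimulated wells | reagent = EC80 β-phenethylamine stimulus | read-out basis = percent inhibition of PEA-evoked calcium signal, max/basal emission ratio | schedule = seeding 17-24 h prior, 75-min 37 °C, 30-min RT dye loading | signal = kinetic Fluo-8 calcium fluorescence measurement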
TAAR1 nonsel count: nonselective antagonists in TAAR1 counter-screen cells, counter-screen for hTAAR1 antagonist project, cell-based, fluorescence, calcium; shares compounds with TAAR1 antag; counterscreen cell line, antagonist mode; inhibition, % at 3 µM; 77% of 2,400 active; in the data active means inhibition above about 22%;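 further: CHO-Ga16 host cells stimulated with ATP at an EC80 level; 0% = agonist EC80 plus vehicle and 100% = vehicle without agonist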
TAAR1 ant conf: human TAAR1 antagonists, retest of hits, confirmation, cell-based, fluorescence; shares compounds with TAAR1 antag; TAAR1-expressing cells, fluorescence antagonist read-out; inhibition, % at 3 µM; 40% of 2,400 active; AID 651785, 2012; in the data active means inhibition above about 49%;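 further: CHO-Ga16 host cells challenged with agonist PEA near its EC80; 0% = agonist at EC80 plus vehicle and 100% = vehicle with no agonist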
Ga16 ag counter: calcium activation in Ga16-expressing cells, counter-screen for TAAR1 antagonist project, cell-based, fluorescence; shares compounds with TAAR1 antag; agonist counterscreen; activation, % at 3 µM; 18% of 2,400 active; in the data active means activation above about 12%;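 further: 0% = vehicle wells and 100% = saturating stimulus response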
TAAR1 ag count: TAAR1 activation by candidate antagonists – cell-based, fluorescence, counter-screen for TAAR1 antagonist project | shares compounds with TAAR1 antag | hTAAR1 cell line, agonist mode | activation, % at 3 µM | 2% of 2,400 active | AID 651955, 2012; in the data active means activation above about 37%;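 further: CHO cells stably expressing TAAR1 with calcium dye readout; 0% = DMSO vehicle and 100% = full agonist response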
The depositor's hits bear a star; . = no result given.

SMILES	CHO parental Ca	GalR3 antag	OX1R antag-1	OX1R antag-2	TAAR1 agonist	TAAR1 antag	TAAR1 nonsel count	TAAR1 ant conf	Ga16 ag counter	TAAR1 ag count
Cc1c(C(=O)NCc2ccc(Cl)c(Cl)c2)sc(=O)n1Cc1ccc(S(C)(=O)=O)cc1	.	-2.7	.	.	20.8	71.7*	34.9*	37.1	13.8*	13.5
Cc1ccc(S(=O)(=O)N2C[C@H]3[C@H]4C(=O)N(c5ccccc5)C(=O)[C@H]4C[C@H](OC(=O)Nc4cccs4)[C@@]3(O)C2)cc1	.	-9.0	.	.	2.7	-5.4	.	.	.	.
CCOC(=O)c1sc(NC(=O)C(CC)OC(=O)C(CC(C)C)NC(=O)c2ccccc2)nc1C (configuration not stated)	-28.6	-4.4	-27.3	16.2	11.3	65.5*	38.6*	56.9*	7.1	4.2
NC(=O)C1CCN(C(=O)c2cc(-c3ccc(Cl)s3)nc3ccccc23)CC1	-12.3	-3.5	-8.6	2.3	12.4	59.9*	32.3*	43.9	10.6	12.6
CC(C)(C)N(Cc1ccccc1)C(=O)COC(=O)c1ccccc1SCC(=O)N1CCCC1	-8.6	-0.2	-25.7	21.4	6.2	61.2*	20.7	42.5	8.9	10.6
COc1ccc(CNC(=O)C[C@H]2C(=O)N(CCc3ccccc3)C[C@@H]2Cc2ccccc2)cc1	-14.7	-4.2	-21.4	26.9	19.0	56.2*	17.7	29.5	7.1	3.0
COc1ccc(-c2cc(C(=O)N3CCN(c4ncccn4)CC3)c3ccccc3n2)cc1	-19.3	-6.0	-28.0	5.5	35.3	52.2*	29.5*	48.0	9.8	8.2
CSc1ccccc1C(=O)N1CCCC(CCC(=O)NCc2ccc(F)c(F)c2)C1 (configuration not stated)	-6.1	-2.1	-22.5	31.6	0.7	-10.9	.	.	.	.
Cc1ccc(N2CN(Cc3ccco3)CNC2=S)cc1	14.7	-7.5	-10.1	-2.7	6.6	1.7	.	.	.	.
COC(=O)c1ccccc1NC(=S)N(Cc1ccc2c(c1)OCO2)Cc1cc2cc(OC)ccc2[nH]c1=O	-16.9	-2.7	-19.1	28.3	2.8	53.2*	15.1	27.4	6.4	9.1
CCCCN1C(=O)C(CC(=O)NC2CCCC2)CC(C(=O)N(C(C)C)C(C)C)=C1C (configuration not stated)	.	-7.9	.	.	0.6	-26.2	.	.	.	.
Cc1ccc(C(=O)Nc2cccc(-c3ccc(N4CCOCC4)nn3)c2)cc1[N+](=O)[O-]	-18.9	0.0	-23.2	11.8	12.7	59.9*	21.4	45.0	8.1	5.2
Cc1cccn2c(=O)c(C(=O)NC3CC(C)CC(C)(C)C3)c(O)nc12 (configuration not stated)	-26.2	-0.9	-11.8	-1.4	2.7	-29.2	.	.	.	.
CC1(C)N=C(SCC(=O)Nc2ccc(Cl)cc2)C(c2ccc(Cl)cc2)=N1	-8.0	-4.3	-12.0	7.5	6.9	67.7*	27.3*	47.7	4.7	-0.6
Cc1cc(C)c(S(=O)(=O)Nc2ccccn2)c(C)c1	-7.6	-10.3	-5.0	3.4	-1.2	1.9	.	.	.	.
Cc1csc(N2CCN(c3cc4nc(-c5ccncc5)[nH]c4cc3Cl)CC2)n1	-19.4	-5.4	-30.5	30.8	16.3	58.5*	29.9*	39.0	10.3	9.4
CCOC(=O)Cn1c(=O)oc2cc(S(=O)(=O)N(C)Cc3ccccc3)ccc21	-6.8	-5.1	4.2	13.8	15.6	64.7*	19.1	47.0	11.3	10.8
O=c1c2ccccc2[nH]c(=S)n1CCc1ccccc1	-9.9	-5.3	-11.6	-0.9	2.9	4.0	.	.	.	.
Cc1ccc(-c2cc(C(=O)N3CCN(c4ccccc4O)CC3)c3ccccc3n2)cc1	-14.0	-2.6	-24.8	3.2	6.7	62.4*	35.8*	43.6	6.1	1.7
COc1cc(/C=N/Nc2nc(Nc3ccccc3)nc(-n3nc(C)cc3C)n2)cc(OC)c1OC	-26.8	-5.4	-35.5	19.4	5.8	64.5*	24.1*	37.9	6.0	7.2
C/C(=N\OCc1nc2ccccc2c(=O)n1/N=C/c1cc([N+](=O)[O-])ccc1O)c1ccccc1	26.7	5.8	-12.7	55.0	9.1	64.1*	30.9*	46.6	8.2	5.2
CCN=C1SC(CC(=O)Nc2ccccc2)C(=O)N1CC (configuration not stated)	-5.6	0.8	-11.4	19.3	19.9	67.0*	34.2*	59.1*	10.3	8.8
COc1ccc(NC(=O)C[C@H]2C(=O)N(C3CCCCC3)C[C@@H]2c2ccccc2)cc1	.	0.1	.	.	3.0	-14.3	.	.	.	.
Cc1cc(C(=O)N/N=C/c2ccc(C)s2)n[nH]1	6.9	-8.2	-10.9	10.7	2.9	1.7	.	.	.	.
CCN=C1SC(CC(=O)NCC)C(=O)N1CC (configuration not stated)	4.5	-5.4	-14.6	15.6	5.7	0.1	.	.	.	.
SMILES	CHO parental Ca	GalR3 antag	OX1R antag-1	OX1R antag-2	TAAR1 agonist	TAAR1 antag	TAAR1 nonsel count	TAAR1 ant conf	Ga16 ag counter	TAAR1 ag count
CCc1nc2ccccc2c(C(=O)OCC(=O)N2CC(C)OC(C)C2)c1C (configuration not stated)	-15.6	-3.5	-26.3	4.4	3.7	17.9	.	.	.	.
O=C(CCSCc1cccc(F)c1)NCCc1ccccc1	1.6	-9.4	-30.7	6.1	19.1	55.9*	3.7	68.8*	7.2	25.8
COC(=O)c1ccc(COc2cccn3c(N(C)C(=O)CCC4CCCC4)c(C)nc23)cc1	.	-4.0	.	.	3.8	68.5*	33.7*	54.8*	7.1	12.0
C=CCN=C1NC(c2ccc(Cl)cc2)C(C(=O)OC)=C(C)N1Cc1ccccc1C(F)(F)F (configuration not stated)	.	-5.9	.	.	6.4	-14.8	.	.	.	.
CC(C)(C)c1ccc(C(=O)N/C(=C\c2cccc([N+](=O)[O-])c2)C(=O)Nc2cccc(C(=O)O)c2)cc1	-0.1	-4.6	1.1	14.1	-0.2	-11.8	.	.	.	.
O=P(OC1CCCCC1)(OC1CCCCC1)C(O)c1ccc(Cl)cc1Cl (configuration not stated)	-21.2	-6.4	-24.8	10.2	15.1	5.1	.	.	.	.
COc1ccc(C2C3=C(CC(c4ccco4)CC3=O)Nc3ccccc3N2C(C)=O)cc1 (configuration not stated)	-19.9	-1.3	-15.2	10.4	10.5	-2.6	.	.	.	.

Compound activity from PubChem BioAssay.
